Results: ChEMBL document CHEMBL1125496, “New potent mitomycin derivatives: synthesis and antitumor activity of 7,7-(ethylenedioxy)mitomycins” (J Med Chem, 1992)

Experiments:
HeLa [1] = experiment: In vitro anticellular activity against HeLa cells.; format: functional, cell-based, Homo sapiens
Outline: (§1)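 HeLa S3 cells seeded on day 0, then exposed to drug for 1 h on day 1. Anticellular activity determined by a previously described method and reported as 1 h IC50 in μM.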

Mus musculus [2] = experiment: In vivo antitumor activity against P388 leukemia cells (ip)in mice and maximal increase in life span calculated as (T/C-1)*100 at the optimal dose of 2.5 mg/kg (%ILS max of mitomycin C at the optimal dose of 4.0 mg/kg).; format: functional
Mus musculus [3] = experiment: In vivo antitumor activity against P388 leukemia cells (ip)in mice and maximal increase in life span calculated as (T/C-1)*100 at the optimal dose of 5 mg/kg (%ILS max of mitomycin C at the optimal dose of 4.0 mg/kg).; format: functional
Mus musculus [4] = experiment: In vivo antitumor activity against P388 leukemia cells (ip)in mice and maximal increase in life span calculated as (T/C-1)*100 at the optimal dose of 13 mg/kg (%ILS max of mitomycin C at the optimal dose of 6.0 mg/kg).; format: functional
Mus musculus [5] = experiment: In vivo antitumor activity against P388 leukemia cells (ip)in mice and maximal increase in life span calculated as (T/C-1)*100 at the optimal dose of 3 mg/kg (%ILS max of mitomycin C at the optimal dose of 6.0 mg/kg); format: functional
Mus musculus [6] = experiment: In vivo antitumor activity against P388 leukemia cells (ip)in mice and maximal increase in life span calculated as (T/C-1)*100 at the optimal dose of 5 mg/kg (%ILS max of mitomycin C at the optimal dose of 6.0 mg/kg).; format: functional
Mus musculus [7] = experiment: In vivo antitumor activity against P388 leukemia cells (ip)in mice and maximal increase in life span calculated as (T/C-1)*100 at the optimal dose of 3.1 mg/kg (%ILS max of mitomycin C at the optimal dose of 4.0 mg/kg).; format: functional
Mus musculus [8] = experiment: In vivo antitumor activity against P388 leukemia cells (ip)in mice and maximal increase in life span calculated as (T/C-1)*100 at the optimal dose of 13 mg/kg (%ILS max of mitomycin C at the optimal dose of 4.0 mg/kg).; format: functional
HeLa [9] = experiment: The compound was tested in vitro for its anticellular activity against HeLa cells.; format: functional, cell-based; settings: Homo sapiens; outline: as §1
Mus musculus [10] = experiment: In vivo antitumor activity against P388 leukemia cells (ip)in mice and maximal increase in life span calculated as (T/C-1)*100 at the optimal dose of 0.75 mg/kg (%ILS max of mitomycin C at the optimal dose of 6.0 mg/kg); format: functional
Mus musculus [11] = experiment: In vivo antitumor activity against P388 leukemia cells (ip)in mice and maximal increase in life span calculated as (T/C-1)*100 at the optimal dose of 0.39 mg/kg (%ILS max of mitomycin C at the optimal dose of 4.0 mg/kg).; format: functional
Mus musculus [12] = experiment: TIn vivo antitumor activity against P388 leukemia cells (ip)in mice and maximal increase in life span calculated as (T/C-1)*100 at the optimal dose of 5 mg/kg (%ILS max of mitomycin C at the optimal dose of 4.0 mg/kg).; format: functional
Mus musculus [13] = experiment: In vivo antitumor activity against P388 leukemia cells (ip)in mice and maximal increase in life span calculated as (T/C-1)*100 at the optimal dose of 0.50 mg/kg (%ILS max of mitomycin C at the optimal dose of 6.0 mg/kg); format: functional
Mus musculus [14] = experiment: In vivo antitumor activity against P388 leukemia cells (ip)in mice and maximal increase in life span calculated as (T/C-1)*100 at the optimal dose of 2.5 mg/kg (%ILS max of mitomycin C at the optimal dose of 6.0 mg/kg).; format: functional
Mus musculus [15] = experiment: In vivo antitumor activity against P388 leukemia cells (ip)in mice and maximal increase in life span calculated as (T/C-1)*100 at the optimal dose of 4.0-6.0 mg/kg; format: functional

CO[C@@]12[C@H](COC(N)=O)C3=C(C(=O)C(C)C4(OCCO4)C3=O)N1C[C@H]1[C@@H]2N1C (stereo partly specified)
IC50 (HeLa [1]; Homo sapiens, HeLa): 600 nM | ILS max (Mus musculus [2]): 53%

CC1C(=O)C2=C(C(=O)C13OCCO3)[C@H](COC(N)=O)[C@@]1(O)[C@@H]3[C@H](CN21)N3C (stereo partly specified)
IC50 (HeLa [1]; Homo sapiens, HeLa): 4400 nM | ILS max (Mus musculus [3]): 73%

CC(=O)OC1=C(C)C2(OCCO2)C(=O)C2=C1N1C[C@H]3[C@H](N3C)[C@]1(O)[C@H]2COC(N)=O (stereo partly specified)
IC50 (HeLa [1]; Homo sapiens, HeLa): 4400 nM | ILS max (Mus musculus [4]): 71%

CO[C@@]12[C@H](COC(N)=O)C3=C(C(OC(=O)c4ccccc4)=C(C)C4(OCCO4)C3=O)N1C[C@@H]1N[C@@H]12
IC50 (HeLa [1]; Homo sapiens, HeLa): 540 nM | ILS max (Mus musculus [5]): 71%

CO[C@@]12[C@H](COC(N)=O)C3=C(C(OC(=O)CCC(C)=O)=C(C)C4(OCCO4)C3=O)N1C[C@@H]1N[C@@H]12
IC50 (HeLa [1]; Homo sapiens, HeLa): 590 nM | ILS max (Mus musculus [6]): 80%

COC1=C(C)C2(OCCO2)C(=O)C2=C1N1C[C@@H]3N[C@@H]3[C@]1(OC)[C@@H]2COC(N)=O
IC50 (HeLa [1]; Homo sapiens, HeLa): 20000 nM | ILS max (Mus musculus [7]): 41%

CCCCCCCC(=O)OC1=C(C)C2(OCCO2)C(=O)C2=C1N1C[C@@H]3N[C@@H]3[C@]1(OC)[C@@H]2COC(N)=O
IC50 (HeLa [1]; Homo sapiens, HeLa): 360 nM

CN1[C@H]2[C@@H]1CN1C3=C(C(=O)C4(OCCO4)C(C)(Cl)C3=O)[C@H](COC(N)=O)[C@@]21O (stereo partly specified)
IC50 (HeLa [1]; Homo sapiens, HeLa): 50000 nM | ILS max (Mus musculus [8]): 59%

CO[C@@]12[C@H](COC(N)=O)C3=C(C(OC(=O)C(C)(C)C)=C(C)C4(OCCO4)C3=O)N1C[C@@H]1N[C@@H]12
IC50 (HeLa [9]): 8100 nM

CCCCCCCCCCCC(=O)OC1=C(C)C2(OCCO2)C(=O)C2=C1N1C[C@@H]3N[C@@H]3[C@]1(OC)[C@@H]2COC(N)=O
IC50 (HeLa [1]; Homo sapiens, HeLa): 94 nM | ILS max (Mus musculus [10]): 67%

CO[C@@]12[C@H](COC(N)=O)C3=C(C(=O)C(C)C4(OCCO4)C3=O)N1C[C@@H]1N[C@@H]12 (stereo partly specified)
IC50 (HeLa [1]; Homo sapiens, HeLa): 41 nM | ILS max (Mus musculus [11]): 69%

CO[C@]12[C@@H]3[C@H](CN1C1=C(C(=O)C4(OCCO4)C(C)C1=O)[C@@H]2COC(N)=O)N3C (stereo partly specified)
IC50 (HeLa [1]; Homo sapiens, HeLa): 3100 nM | ILS max (Mus musculus [12]): 80%

CO[C@@]12[C@H](COC(N)=O)C3=C(C(OC(C)=O)=C(C)C4(OCCO4)C3=O)N1C[C@@H]1N[C@@H]12
IC50 (HeLa [1]; Homo sapiens, HeLa): 4400 nM | ILS max (Mus musculus [13]): 63%

CCOC(=O)OC1=C(C)C2(OCCO2)C(=O)C2=C1N1C[C@@H]3N[C@@H]3[C@]1(OC)[C@@H]2COC(N)=O
IC50 (HeLa [9]): 870 nM

CO[C@@]12[C@H](COC(N)=O)C3=C(C(=O)C(C)(Cl)C4(OCCO4)C3=O)N1C[C@@H]1N[C@@H]12 (stereo in doubt; 13b)
IC50 (HeLa [1]; hela): 3200 nM | ILS max (Mus musculus [14]): 60%

CO[C@@]12[C@H](COC(N)=O)C3=C(C(=O)C(C)(Cl)C4(OCCO4)C3=O)N1C[C@@H]1N[C@@H]12 (stereo in doubt; 13c)
IC50 (HeLa [1]; hela): 590 nM | ILS max (Mus musculus [14]): 73%

CO[C@@]12[C@H](COC(N)=O)C3=C(C(=O)C(C)=C(N)C3=O)N1C[C@@H]1N[C@@H]12 [MITOMYCIN]
IC50 (HeLa [1]; Homo sapiens, HeLa): 810 nM | ILS max (Mus musculus [15]): 52%
